According to article PMC5116011 (The Journal of antibiotics, 2016):
≈ marks a conversion by molar mass, not a printed value. Where two headings read alike, the source gives them in different places.

Experiments:
S. pyogenes ATCC700294 = experiment: MIC, microbroth dilution in Mueller-Hinton broth; format: cell-based; settings: Streptococcus pyogenes, ATCC700294, read-out: MIC SPy
Procedure, shortened: (§1)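 CLSI broth microdilution in cation-adjusted Mueller-Hinton broth. Inocula were grown from MH agar colonies in MH broth, with a final inoculum of 10^5 CFU/ml. Test compound final range was 200–0.2 µg/ml, incubated 37°C for 18–20 h. MIC was the lowest concentration preventing visible growth. Runs were at least duplicate, and the mean MIC was reported.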

P. vulgaris ATCC 33420 = experiment: MIC, microbroth dilution in Mueller-Hinton broth; format: cell-based; settings: Proteus vulgaris, ATCC33420, read-out: MIC PV
[1] = tested on: E. coli BW25113 ΔampC derivative JW4111-2; format: cell-based, Escherichia coli; settings: for MIC: Escherichia coli, BW25113, read-out: MIC ECΔampC −
E. coli BW25113 = experiment: MIC, microbroth dilution in Mueller-Hinton broth; format: cell-based, Escherichia coli; settings: for MIC EC MH+BP/CCCP / MIC EC +: E. coli BW25113; for MIC EC MH+BP/CCCP: MH broth with 30 µg/ml 2,2′-bipyridyl and 50 µg/ml CCCP; for MIC EC +: with clavulanic acid (6µg/ml); for MIC: Escherichia coli
P. aeruginosa PA01 = experiment: MIC, microbroth dilution in Mueller-Hinton broth; format: cell-based, Pseudomonas aeruginosa; settings: for MIC PA MH+BP/CCCP / MIC PA +: P. aeruginosa PA01; for MIC PA MH+BP/CCCP: MH broth with 30 µg/ml 2,2′-bipyridyl and 50 µg/ml CCCP; for MIC PA +: with clavulanic acid (6µg/ml); for MIC: Pseudomonas aeruginosa
S. aureus NRS 70 (MRSA) = experiment: MIC, microbroth dilution in Mueller-Hinton broth; format: cell-based; settings: Staphylococcus aureus, MRSA|NRS70, read-out: MIC MRSA
Procedure, shortened: as §1

B. subtilis ATCC23857 = experiment: MIC, microbroth dilution in Mueller-Hinton broth; format: cell-based; settings: Bacillus subtilis, ATCC23857, read-out: MIC BS
Procedure, shortened: as §1

S. pneumoniae R6 = experiment: MIC, microbroth dilution in Mueller-Hinton broth; format: cell-based; settings: Streptococcus pneumoniae, R6, read-out: MIC SP
Procedure, shortened: as §1

P. mirabilis ATCC 25933 = experiment: MIC, microbroth dilution in Mueller-Hinton broth; format: cell-based; settings: Proteus mirabilis, ATCC25933, read-out: MIC PM
[2] = tested on: S. aureus -ATCC29213 (MSSA); experiment: MIC, microbroth dilution in Mueller-Hinton broth; format: cell-based; settings: Staphylococcus aureus, read-out: MIC MSSA
Procedure, shortened: as §1

E. faecalis ATCC33186 = experiment: MIC, microbroth dilution in Mueller-Hinton broth; format: cell-based; settings: Enterococcus faecalis, ATCC33186, read-out: MIC EF
Procedure, shortened: as §1

B. anthracis sterne = experiment: microbe, parasite or virus in culture; format: cell-based; settings: Bacillus anthracis, read-out: MIC BA
[3] = tested on: E. coli BW25113 ΔtolC derivative JW5503-1; experiment: MIC, microbroth dilution in Mueller-Hinton broth; format: cell-based, Escherichia coli; settings: for MIC: Escherichia coli
[4] = BW25113, read-out: MIC EC, E. coli BW25113, Mueller-Hinton broth (Table 2)
[5] = BW25113, read-out: MIC ECΔtolC MH
[6] = BW25113, read-out: MIC ECΔtolC MH+BP

SMILES | MIC (S. pyogenes ATCC700294) | MIC (P. vulgaris ATCC 33420) | MIC ECΔampC + [1] | MIC EC MH+BP/CCCP (E. coli BW25113) | MIC EC + (E. coli BW25113) | MIC (E. coli BW25113; [4]) | MIC PA MH+BP/CCCP (P. aeruginosa PA01) | MIC PA + (P. aeruginosa PA01) | MIC (P. aeruginosa PA01; PA01, read-out: MIC PA) | MIC (P. aeruginosa PA01; PA01, read-out: MIC PA MH+CCCP) | MIC (S. aureus NRS 70 (MRSA)) | MIC (B. subtilis ATCC23857) | MIC (S. pneumoniae R6) | MIC (P. mirabilis ATCC 25933) | MIC [2] | MIC (E. faecalis ATCC33186) | MIC (B. anthracis sterne) | MIC ([3]; BW25113, read-out: MIC ECΔtolC) | MIC [3, 5] | MIC [3, 6] | also measured
CC1(C)SC2C(NC(=O)C(NC(=O)C3=C(O)C(c4ccccc4)NC3=O)c3ccccc3)C(=O)N2C1C(=O)O (centres unmarked) [Compound 2745] | 0.78 µg/mL (≈ 1.42 µM) | 12.5 µg/mL (≈ 22.7 µM) | 6.25 µg/mL | 12.5 µg/mL (≈ 22.7 µM) | 12.5 µg/mL | 100 µg/mL (≈ 182 µM) | 12.5 µg/mL (≈ 22.7 µM) | 25 µg/mL | 25 µg/mL (≈ 45.4 µM) | 12.5 µg/mL (≈ 22.7 µM) | 25 µg/mL (≈ 45.4 µM) | 3.13 µg/mL (≈ 5.68 µM) | 0.39 µg/mL (≈ 0.708 µM) | 3.13 µg/mL (≈ 5.68 µM) | 0.78 µg/mL (≈ 1.42 µM) | 12.5 µg/mL (≈ 22.7 µM) | 6.25 µg/mL (≈ 11.4 µM) | 3.13 µg/mL (≈ 5.68 µM) | 3.13 µg/mL (≈ 5.68 µM) | 1.56 µg/mL (≈ 2.83 µM) | MIC [1]: 6.25 µg/mL (≈ 11.4 µM); MIC (P. aeruginosa PA01; PA01, read-out: MIC PA MH): 25 µg/mL (≈ 45.4 µM); MIC (P. aeruginosa PA01; PA01, read-out: MIC PA MH+BP): 50 µg/mL (≈ 90.8 µM); MIC (P. aeruginosa PA01; PA01, read-out: MIC PA −): 25 µg/mL (≈ 45.4 µM); MIC ECΔtolC MH+BP/CCCP ([3]; {}): 0.78 µg/mL (≈ 1.42 µM); MIC ECΔtolC MH+CCCP ([3]; {}): 1.56 µg/mL (≈ 2.83 µM)
CC1(C)SC2C(NC(=O)C(NC(=O)C3=C(O)C(Cc4ccc([N+](=O)[O-])cc4)NC3=O)c3ccccc3)C(=O)N2C1C(=O)O (centres unmarked) [Compound 2835] | 0.78 µg/mL (≈ 1.28 µM) | 25 µg/mL (≈ 41 µM) | 12.5 µg/mL | 12.5 µg/mL (≈ 20.5 µM) | 6.25 µg/mL | 100 µg/mL (≈ 164 µM) | 12.5 µg/mL (≈ 20.5 µM) | 6.25 µg/mL | 25 µg/mL (≈ 41 µM) | 12.5 µg/mL (≈ 20.5 µM) | 25 µg/mL (≈ 41 µM) | < 0.2 µg/mL | < 0.2 µg/mL | 25 µg/mL (≈ 41 µM) | < 0.2 µg/mL | 25 µg/mL (≈ 41 µM) | 3.13 µg/mL (≈ 5.13 µM) | 3.13 µg/mL (≈ 5.13 µM) | 3.13 µg/mL (≈ 5.13 µM) | 1.56 µg/mL (≈ 2.56 µM) | MIC (P. aeruginosa PA01; PA01, read-out: MIC PA MH): 25 µg/mL (≈ 41 µM); MIC (P. aeruginosa PA01; PA01, read-out: MIC PA MH+BP): 25 µg/mL (≈ 41 µM); MIC ECΔtolC MH+BP/CCCP ([3]; {}): 0.78 µg/mL (≈ 1.28 µM); MIC ECΔtolC MH+CCCP ([3]; {}): 1.56 µg/mL (≈ 2.56 µM)
CCN1CCN(C(=O)N[C@@H](C(=O)N[C@@H]2C(=O)N3[C@@H]2SC(C)(C)[C@@H]3C(=O)O)c2ccccc2)C(=O)C1=O [piperacillin, reference compound] | < 0.2 µg/mL | 1.56 µg/mL (≈ 3.01 µM) | 1.56 µg/mL | 0.78 µg/mL (≈ 1.51 µM) | 3.13 µg/mL | – | 3.13 µg/mL (≈ 6.05 µM) | 3.13 µg/mL | – | 3.13 µg/mL (≈ 6.05 µM) | 25 µg/mL (≈ 48.3 µM) | 0.39 µg/mL (≈ 0.754 µM) | < 0.2 µg/mL | 0.19 µg/mL (≈ 0.367 µM) | < 0.2 µg/mL | 3.13 µg/mL (≈ 6.05 µM) | 0.39 µg/mL (≈ 0.754 µM) | 1.56 µg/mL (≈ 3.01 µM) | 0.09 µg/mL (≈ 0.174 µM) | 0.09 µg/mL (≈ 0.174 µM) | MIC [1]: 1.56 µg/mL (≈ 3.01 µM); MIC (E. coli BW25113; BW25113, read-out: MIC EC MH+BP): 1.56 µg/mL (≈ 3.01 µM)
CC1(C)SC2C(NC(=O)C(NC(=O)C3=C(O)C4CCCN4C3=O)c3ccccc3)C(=O)N2C1C(=O)O (centres unmarked) [Compound 2780] | 0.78 µg/mL (≈ 1.52 µM) | 12.5 µg/mL (≈ 24.3 µM) | 3.13 µg/mL | 25 µg/mL (≈ 48.6 µM) | 50 µg/mL | 200 µg/mL (≈ 389 µM) | 6.25 µg/mL (≈ 12.1 µM) | 12.5 µg/mL | 25 µg/mL (≈ 48.6 µM) | 6.25 µg/mL (≈ 12.1 µM) | 50 µg/mL (≈ 97.2 µM) | 0.78 µg/mL (≈ 1.52 µM) | 0.39 µg/mL (≈ 0.758 µM) | 1.56 µg/mL (≈ 3.03 µM) | 0.39 µg/mL (≈ 0.758 µM) | 25 µg/mL (≈ 48.6 µM) | 1.56 µg/mL (≈ 3.03 µM) | 6.25 µg/mL (≈ 12.1 µM) | 6.25 µg/mL (≈ 12.1 µM) | 6.25 µg/mL (≈ 12.1 µM) | MIC [1]: 12.5 µg/mL (≈ 24.3 µM); MIC (P. aeruginosa PA01; PA01, read-out: MIC PA MH): 25 µg/mL (≈ 48.6 µM); MIC (P. aeruginosa PA01; PA01, read-out: MIC PA MH+BP): 25 µg/mL (≈ 48.6 µM); MIC (P. aeruginosa PA01; PA01, read-out: MIC PA −): 25 µg/mL (≈ 48.6 µM); MIC ECΔtolC MH+BP/CCCP ([3]; {}): 3.13 µg/mL (≈ 6.08 µM); MIC ECΔtolC MH+CCCP ([3]; {}): 3.13 µg/mL (≈ 6.08 µM)
CC1(C)S[C@@H]2[C@H](NC(=O)C(C(=O)O)c3ccccc3)C(=O)N2[C@H]1C(=O)O (some centres unmarked) [carbenicillin, reference compound] | < 0.2 µg/mL | 100 µg/mL (≈ 264 µM) | – | 0.78 µg/mL (≈ 2.06 µM) | – | 100 µg/mL (≈ 264 µM) | 1.56 µg/mL (≈ 4.12 µM) | – | 100 µg/mL (≈ 264 µM) | 25 µg/mL (≈ 66.1 µM) | 6.25 µg/mL (≈ 16.5 µM) | < 0.2 µg/mL | < 0.2 µg/mL | 1.56 µg/mL (≈ 4.12 µM) | < 0.2 µg/mL | 3.13 µg/mL (≈ 8.27 µM) | < 0.2 µg/mL | 0.09 µg/mL (≈ 0.238 µM) | 1.56 µg/mL (≈ 4.12 µM) | 0.56 µg/mL (≈ 1.48 µM) | MIC (P. aeruginosa PA01; PA01, read-out: MIC PA MH): 200 µg/mL (≈ 529 µM); MIC (P. aeruginosa PA01; PA01, read-out: MIC PA MH+BP): 50 µg/mL (≈ 132 µM); MIC ECΔtolC MH+CCCP ([3]; E. coli BW25113 ΔtolC JW5503-1, MH broth containing 50 µg/ml CCCP): 0.78 µg/mL (≈ 2.06 µM)
